From ChEMBL document CHEMBL3875197, “Design, synthesis and pharmacological evaluation of 4-hydroxyphenylglycine and 4-hydroxyphenylglycinol derivatives as GPR88 agonists” (Bioorg Med Chem, 2017)
Calls of active or inactive are those of the source. The rule behind the calls is not given here.

How the values were obtained:
[1] = target: T1, G protein-coupled receptor 88 (Homo sapiens, UniProt Q9GZN0); assay: Agonist activity at PPLS-HA-tagged-GPR88 (unknown origin) expressed in CHO cells assessed as inhibition of forskolin-stimulated cAMP production measured after 30 mins by TR-FRET assay; format: functional, cell-based
T1 sequence (Q9GZN0 whole entry): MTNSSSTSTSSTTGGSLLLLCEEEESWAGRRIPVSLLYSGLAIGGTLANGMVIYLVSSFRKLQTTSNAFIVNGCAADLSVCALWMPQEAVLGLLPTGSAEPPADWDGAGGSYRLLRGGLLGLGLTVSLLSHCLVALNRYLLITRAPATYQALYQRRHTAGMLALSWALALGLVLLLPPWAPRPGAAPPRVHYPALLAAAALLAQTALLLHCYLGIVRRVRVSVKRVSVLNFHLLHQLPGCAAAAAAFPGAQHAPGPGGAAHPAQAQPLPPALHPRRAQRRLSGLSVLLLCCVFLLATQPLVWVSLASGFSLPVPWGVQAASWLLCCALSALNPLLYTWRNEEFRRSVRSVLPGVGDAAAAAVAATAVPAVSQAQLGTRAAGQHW

[2] = target: T1, G protein-coupled receptor 88; assay: Agonist activity at PPLS-HA-tagged-GPR88 (unknown origin) expressed in CHO cells assessed as inhibition of forskolin-stimulated cAMP production at 1 uM measured after 30 mins by TR-FRET assay; format: functional, cell-based
How it was run: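 Stable PPLS-HA-GPR88 CHO cells lifted with versene, 4,000 cells/well in HBSS with 5 mM HEPES, 0.1% BSA and 0.5 mM IBMX (pH 7.4). Single 1 μM test compound plus forskolin (300 nM at 4× final), 30 min at RT. Eu-cAMP tracer and ULight-anti-cAMP added, TR-FRET read (ex 337 nm) after 1 h at RT. Activity expressed as percentage of reference-agonist TR-FRET signal.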

SMILES	EC50 [1] [µM]	agonist activity call [2]
CCCC(C)COc1ccc([C@H](CO)NC(=O)Cc2ccccc2)cc1 (stereo not given in full)	0.487	–
CCCC(C)COc1ccc([C@@H](NC(=O)Cc2ccc(F)cc2)C(=O)OC)cc1 (stereo not given in full)	5.86	–
CCCC(C)COc1ccc([C@@H](NC(=O)Cc2ccc(C)cc2)C(=O)OC)cc1 (stereo not given in full)	3.7	–
CCCC(C)COc1ccc([C@@H](NC(=O)C(C)C2CCCCC2)C(=O)OC)cc1 (mixture of isomers)	> 10	–
CCCC(C)COc1ccc([C@@H](NC(=O)[C@@H](C)c2ccccc2)C(=O)O)cc1 (stereo not given in full)	> 10	–
CCCC(C)COc1ccc([C@H](CO)NC(=O)[C@@H](CC)c2ccccc2)cc1 (stereo not given in full)	0.145	–
CCCC(C)COc1ccc([C@@H](NC(=O)Cc2ccccc2)C(=O)OC)cc1 (stereo not given in full)	2.63	Active
CCCC(C)COc1ccc([C@@H](NC(=O)Cc2ccc(OC)cc2)C(=O)OC)cc1 (stereo not given in full)	9.57	–
CCCC(C)COc1ccc([C@@H](NC(=O)Cc2ccccc2F)C(=O)OC)cc1 (stereo not given in full)	7.87	–
CCCC(C)COc1ccc([C@H](CN=[N+]=[N-])NC(=O)[C@@H](C)c2ccccc2)cc1 (stereo not given in full)	0.134	–
CCCC(C)COc1ccc([C@H](CO)NC(=O)CCCc2ccccc2)cc1 (stereo not given in full)	1.44	–
CCCC(C)COc1ccc([C@@H](NC(=O)[C@@H](CC)c2ccccc2)C(=O)OC)cc1 (stereo not given in full)	0.583	Active
CCCC(C)COc1ccc([C@@H](NC(=O)Cc2ccc(C#N)cc2)C(=O)OC)cc1 (stereo not given in full)	> 10	–
CCCC(C)COc1ccc([C@@H](NC(=O)Cc2cccc(F)c2)C(=O)OC)cc1 (stereo not given in full)	3.91	–
CCCC(C)COc1ccc([C@@H](NC(=O)[C@H](C)c2ccccc2)C(=O)OC)cc1 (stereo not given in full)	–	Active
CCCC(C)COc1ccc([C@@H](NC(=O)[C@@H](C)c2ccccc2)C(=O)OC)cc1 (stereo not given in full)	0.538	Active
CCCC(C)COc1ccc([C@H](CO)NC(=O)CCc2ccccc2)cc1 (stereo not given in full)	0.345	–
